SUMO Mot1 rescue – blocks SUMOylation pathway, rescuing yeast Mot1-301 growth; S. cerevisiae Mot1-301 growth rescue, ATP luminescence, 38.5C; percent above DMSO median, 100 means doubled; growth rescue, % at 18.8 µM; 320,000 tested, 1% active;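 active = every valid replicate shows activation above 250% relative to neutral control wells; inactive = the rest, any valid replicate at or below 250%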;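 also: OY570 slx delta 5 strain wells were the positive control but not used for scaling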
NALP1 inh – blocks the NALP1 inflammasome reconstituted in yeast. AID 2071. inhibition, % at 10 µM. 280,000 tested, 0.61% active. S. cerevisiae NALP1/ASC/caspase-1 growth, X-gal OD620, 72 h; in the data active = inhibition mostly above about 24%, no sharp cut-off; inactive = mostly below about 32%
VIM-2 inhibitor – inhibitors of Pseudomonas aeruginosa VIM-2 metallo-beta-lactamase | purified VIM-2, nitrocefin hydrolysis, epi-absorbance fluorescence | inhibition, % at 5.6 µM | 290,000 tested, 0.89% active | AID 1527;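 active = inhibition above the mean of all tested compounds plus 3 SD, cutoff set per screening run, cut at about 7.5% in these data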;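 also: red hydrolysis product quenches plate fluorescence so inhibitors raise well fluorescence; 0% = enzyme with DMSO and 100% = DMSO without enzyme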
UBC9 SUMO inh – inhibitors of human SUMOylation (UBC9) | P63279 | HTRF SUMOylation assay, SAE1/SAE2 + UBC9, in vitro | inhibition, % at 35 µM | 290,000 tested, 0.36% active | AID 2006; in the data active = inhibition above about 50%, passing the limit was not always enough
Target sequence (P63279 whole entry, looked up): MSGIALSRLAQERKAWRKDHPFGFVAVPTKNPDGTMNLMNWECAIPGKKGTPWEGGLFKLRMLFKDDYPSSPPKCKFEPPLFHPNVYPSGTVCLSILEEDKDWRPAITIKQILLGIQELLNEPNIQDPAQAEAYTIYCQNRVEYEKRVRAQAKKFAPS
IMP-1 inh-1 – blocks Pseudomonas aeruginosa IMP-1 metallo-beta-lactamase. purified IMP-1, nitrocefin hydrolysis, epi-absorbance fluorescence. 290,000 tested, 0.45% active. inhibition, % at 5.6 µM. AID 1556;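 active = inhibition above the mean plus 3 SD of all compounds in the same screening run, cut at about 4.5% in these data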;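 also: 0% = IMP-1 with DMSO and 100% = DMSO wells lacking enzyme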
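System: purified recombinant IMP-1 beta-lactamase. Medium: Zinc- and detergent-supplemented HEPES buffer, pH 7.1. Compound: one 5.6 µM dose […]. Schedule: 15 min preincubation plus 25 min reaction at 25 °C. Technique: Epi-absorbance fluorescence, 480 nm excitation, 530 nm emission.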
FID counter – fluorescent intercalator displacement, NS3 helicase counter-screen. 290,000 tested, 0.17% active. DNA fluorescent intercalator displacement, fluorescence. inhibition, % at 7.9 µM. AID 1845; in the data active = inhibition above about 37%;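 also: 0% = vehicle and 100% = reference compound; higher means more ethidium bromide displaced from hairpin DNA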
IMP-1 inh-2 – IMP-1 inhibition, counter-screen for VIM-2 inhibitors. shares compounds with VIM-2 inhibitor. purified IMP-1, nitrocefin hydrolysis, epi-absorbance fluorescence. inhibition, % at 5.6 µM. 1,300 tested, under 10 active. AID 1856; call rule not given here;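 also: 0% = enzyme with vehicle and 100% = vehicle without enzyme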
VIM-2 FRET inh – counter-screen for VIM-2 inhibitors: epi-absorbance artifacts via FRET. inhibition, % at 5.6 µM. purified VIM-2, CCF2 FRET substrate hydrolysis. shares compounds with VIM-2 inhibitor. 1,300 tested, 23% active;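 active = inhibition above the mean of all tested compounds plus 3 SD, cut at about 19% in these data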;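 also: 0% = VIM-2 plus DMSO and 100% = no enzyme wells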
TEM-1 inh – selectivity counter-screen for VIM-2 inhibitors: E. coli TEM-1 inhibitors | inhibition, % at 5.6 µM | Purified TEM-1, nitrocefin hydrolysis, epi-absorbance fluorescence | 1,300 tested, 3% active | AID 1866 | shares compounds with VIM-2 inhibitor;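 active = inhibition above that campaign's mean inhibition plus 3 SD, cut at about 0.46% in these data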;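 also: 0% = TEM-1 with DMSO and 100% = TEM-1 with 100 µM potassium clavulanate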
Target sequence (P62593 whole entry, looked up): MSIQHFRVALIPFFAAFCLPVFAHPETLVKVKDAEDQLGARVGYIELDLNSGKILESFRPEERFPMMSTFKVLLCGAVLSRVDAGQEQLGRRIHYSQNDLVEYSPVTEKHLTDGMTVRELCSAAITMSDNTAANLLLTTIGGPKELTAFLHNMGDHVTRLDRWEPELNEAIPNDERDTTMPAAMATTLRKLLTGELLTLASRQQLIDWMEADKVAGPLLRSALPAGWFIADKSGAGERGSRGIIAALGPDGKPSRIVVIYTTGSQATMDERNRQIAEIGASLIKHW
VIM-2 inh conf – confirmation of P. aeruginosa VIM-2 metallo-beta-lactamase inhibitors; shares compounds with VIM-2 inhibitor; purified VIM-2, nitrocefin hydrolysis, epi-absorbance; 1,300 tested, 96% active; inhibition, % at 5.6 µM;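 active = inhibition of the VIM-2 beta-lactamase enzyme above about 11% from the earlier first-round screen, limit read from the data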;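 also: 0% = VIM-2 with DMSO and 100% = buffer wells without enzyme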
Active calls of the source: *; ? = inconclusive; . = not tested or not shown. A selection: hits, their analogues and other compounds. The true share with any hit is near 2.9%.

SMILES	SUMO Mot1 rescue	NALP1 inh	VIM-2 inhibitor	UBC9 SUMO inh	IMP-1 inh-1	FID counter	IMP-1 inh-2	VIM-2 FRET inh	TEM-1 inh	VIM-2 inh conf
O=C(CSc1nnnn1C1CC1)N1CCN(c2ccccc2F)CC1	9.6	.	.	.	.	.	.	.	.	.
O=C(NCc1n[nH]c(=S)n1-c1cccc(Cl)c1)c1ccc(S(=O)(=O)N2CCCCC2)cc1	-6.6	-23.9	-7.3	7.6	-3.3	-37.8	.	.	.	.
Cc1cc(C)c(S(=O)(=O)Nc2cccc(S(=O)(=O)N3CCOCC3)c2)c(C)c1	-0.8	5.1	-2.3	-4.5	-3.9	-29.6	.	.	.	.
COc1cc([N+](=O)[O-])cc2cc(C(=O)NC(C)(C)C)c(=O)oc12	2.4	10.5	-2.6	21.4	-3.0	-2.5	.	.	.	.
Cc1ccc(CNC(=O)C2CCCN(c3nc4ccccc4o3)C2)cc1 (centres undefined)	-14.9	30.4	0.0	1.7	-0.8	-7.3	.	.	.	.
CC(CC(=O)NC1CCCC1)c1ccccc1 (centres undefined)	81.4	6.9	-1.3	7.8	-1.8	-5.2	.	.	.	.
COc1ccc(CCNC(=O)CC2SC(=NCc3ccccc3)NC2=O)cc1 (centres undefined)	1.3	23.1	-2.4	0.9	-2.2	-23.8	.	.	.	.
CN1CCN(C(=O)CSc2ccc(C(F)(F)F)cc2[N+](=O)[O-])CC1	4.2	29.0	13.2*	-7.8	0.1	7.6	-3.0	-1.5	-5.9	38.5*
CC(C)CC(=O)N1CCC(O)(CS(=O)(=O)c2ccc(Cl)c(Cl)c2)CC1	-16.7	2.4	-2.4	5.1	-2.9	-12.9	.	.	.	.
Cc1cccc(S(=O)(=O)NNC(=O)Cc2cccn2C)c1	374.1	6.7	1.9	-3.8	0.5	-13.3	.	.	.	.
COc1ccc(Cc2nc3ccc(C(=O)NCc4ncc(C)[nH]4)cc3o2)cc1OC	-17.8	26.6	38.0*	17.4	-2.1	4.4	-3.4	-12.2	-5.7	50.2*
COc1ccc(/C=N/NC(=S)Nc2cccc(C(=O)O)c2)cc1OC	22.2	24.6	12.7*	-0.5	-3.5	-11.8	-1.8	5.3	-3.1	5.4
COCCNC(=O)Nc1ccc2c(c1)N(C)C(=O)CS2	-17.9	14.0	-0.8	5.2	-1.5	-2.6	.	.	.	.
COCCCNC(=O)c1cc2c(=O)n3cccc(C)c3nc2n(C(C)C)c1=N	-22.3	15.7	13.4*	48.5	-4.3	8.8	0.3	-78.7	1.1*	28.4*
Cc1cc(-c2ccc(/C=N/n3cnnc3)o2)ccc1Cl	98.0	29.5	13.9*	10.7	-2.2	-16.2	-2.0	-8.6	-1.9	37.1*
O=C(NC(=S)Nc1ccccc1N1CCCC1)c1ccccc1Br	2.2	-1.2	17.2*	24.4	-3.0	-16.0	-2.5	3.7	-8.2	2.1
Cc1ccc(S(=O)(=O)CC(=O)Nc2cc(C)on2)cc1	8.4	14.9	-1.5	20.5	-1.1	-3.8	.	.	.	.
COc1ccccc1N1CC(O)=C(c2nc3ccccc3c(=O)[nH]2)C1=N	6.7	.	14.7*	14.8	-3.1	-19.0	-3.7	-5.8	-9.1	23.3*
O=C(CO/N=C/c1cccc([N+](=O)[O-])c1)NC1CCCCC1	482.9	30.5	-2.2	-12.7	-2.5	-0.9	.	.	.	.
CC(Oc1cc2oc(=O)c3c(c2cc1Cl)CCC3)C(=O)NC1CC(C)(C)NC(C)(C)C1 (centres undefined)	-2.4	0.4	25.0*	.	-5.4	19.7	-1.9	-3.9	-1.7	34.9*
CCCCN(CC)CCCNC(=O)c1cc2c(-c3ccc(OC)c(OC)c3)nn(C)c2s1	-4.9	10.6	12.7*	19.3	-3.7	29.0	-2.6	0.7	-5.0	24.3*
Cc1ccc(C)n1CCN1CCN(C(=O)CSc2nc3ccccc3nc2N2CCOCC2)CC1	9.8	-0.5	16.0*	-8.2	-0.9	-15.6	-3.4	-5.1	-7.8	14.6*
CCOP(=O)(O)c1ccccc1OCCOCCOc1ccccc1P(=O)(O)OCC	-8.2	-11.8	-2.3	4.5	-2.2	-0.5	.	.	.	.
C/C(=N\NC(=O)c1ccc(F)cc1)c1ccccn1	152.0	32.3	-0.2	-9.3	-1.3	-1.5	.	.	.	.
Cc1cc(NCCCn2ccnc2)n2nc(C)c(-c3ccc(Cl)cc3)c2n1	-0.8	-10.3	50.1*	3.2	-0.1	23.4	-2.5	-21.9	-6.1	60.5*
SMILES	SUMO Mot1 rescue	NALP1 inh	VIM-2 inhibitor	UBC9 SUMO inh	IMP-1 inh-1	FID counter	IMP-1 inh-2	VIM-2 FRET inh	TEM-1 inh	VIM-2 inh conf
Cc1c(C)c2c(OCC(=O)N3CCC(O)CC3)cc3c(c2oc1=O)CCC(C)(C)O3	-12.4	23.8	4.0	44.9	-0.7	-33.3	.	.	.	.
O=[N+]([O-])c1ccccc1S(=O)(=O)Nc1ccc(S(=O)(=O)N2CCCC2)cc1	2.0	.	.	.	.	.	.	.	.	.
Cn1c(-c2sccc2OCc2ccc(Cl)cc2Cl)n[nH]c1=S	-14.8	19.2	33.6*	-8.8	-3.5	-24.7	-2.7	61.8*	-8.2	42.9*
COc1cc(-c2noc(C)c2C#Cc2nccn2C)cc(OC)c1OC	-14.8	16.2	29.6*	11.3	-2.5	-27.9	-1.8	-15.1	-0.8	45.9*
O=C(CN1CC(c2ccccc2)CC1=O)N/N=C/c1cc(Br)ccc1O (centres undefined)	0.6	14.9	-3.9	12.5	-3.8	-34.6	.	.	.	.
O=C(CSc1nc(-c2ccco2)cc(C(F)(F)F)n1)N1CCSCC1	54.6	12.2	0.6	4.9	-1.7	-26.6	.	.	.	.
O=C1CCCC/C1=C/Nc1cccc(C(F)(F)F)c1	-10.9	23.7	13.1*	19.1	-3.3	-1.1	-2.1	29.6*	1.4*	24.7*
Cc1ccc2c(c1)c(N=NC(N)=O)c(O)n2C	-9.3	14.3	12.6*	15.8	0.7	2.1	-3.5	-3.4	-4.4	18.6*
CCn1c(=O)n(CC)c2cc(N3CCCC3)c(NC(=O)c3cc(Br)ccc3OC)cc21	-17.4	8.2	-1.0	-1.3	-1.8	-28.8	.	.	.	.
CCc1cc(=O)oc2c3c(cc(OCC(=O)Nc4cccnc4)c12)OC(C)(C)CC3	195.2	15.3	67.2*	27.6	-3.8	-35.6	-1.8	-6.6	-7.3	77.7*
O=C(c1ccc(Br)o1)N1N=C(c2ccc(Cl)cc2)CC1c1ccco1 (centres undefined)	299.3	-7.3	12.3*	4.3	-2.5	-25.2	-2.0	30.1*	-2.0	18.5*
Cc1cccn2c(=O)c3cc(C(=O)NCCN4CCOCC4)n(C)c3nc12	-4.0	-3.6	19.2*	25.6	-1.1	-3.8	-2.6	-2.0	-7.6	28.0*
CN(C)S(=O)(=O)c1cccc(NC(=S)N/N=C/C(c2ccccc2)c2ccccc2)c1	-10.7	4.1	20.5*	-5.6	-5.7	-1.0	-3.4	35.0*	-7.5	22.8*
CN1CCCC1CCNc1ccc2c(=O)c3ccccc3oc2c1 (centres undefined)	21.0	30.2	17.3*	?	-2.2	20.4	-2.1	-12.4	-13.7	27.5*

From PubChem BioAssay
